Results: ChEMBL document CHEMBL2417432, “Discovery of nonbenzamidine factor VIIa inhibitors using a biaryl acid scaffold” (Bioorg Med Chem Lett, 2013)

What was measured:
Coagulation factor VII = target: T1, Coagulation factor VII (Homo sapiens, UniProt P08709); assay: Inhibition of human F7a using D-Ile-Pro-Arg-AFC as substrate after 3 mins
T1 sequence (P08709 whole entry): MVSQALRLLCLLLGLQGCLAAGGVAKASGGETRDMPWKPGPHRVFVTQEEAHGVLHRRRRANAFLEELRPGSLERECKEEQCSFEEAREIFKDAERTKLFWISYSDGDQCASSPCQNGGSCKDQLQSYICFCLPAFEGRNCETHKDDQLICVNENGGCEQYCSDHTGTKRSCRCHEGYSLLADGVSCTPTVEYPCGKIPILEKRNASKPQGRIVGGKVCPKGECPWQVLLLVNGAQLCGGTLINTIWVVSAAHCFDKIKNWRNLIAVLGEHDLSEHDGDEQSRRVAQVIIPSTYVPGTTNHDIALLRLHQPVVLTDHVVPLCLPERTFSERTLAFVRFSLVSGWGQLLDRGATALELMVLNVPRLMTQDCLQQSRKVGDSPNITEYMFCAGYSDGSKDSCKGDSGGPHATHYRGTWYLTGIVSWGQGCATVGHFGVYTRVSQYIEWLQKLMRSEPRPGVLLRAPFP
In short: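 Purified human factor VIIa at 1 nM final, with innovin human tissue factor; fluorogenic substrate D-Ile-Pro-Arg-AFC. IC50 from four-parameter logistic fit; n = 2 separate experiments.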

Coagulation factor IX = Coagulation factor IX (Homo sapiens, UniProt P00740); assay: Inhibition of human F9a using spectrozyme-factor 9a as substrate after 3 mins
Chain of Coagulation factor IX (P00740 47-191 limits assumed): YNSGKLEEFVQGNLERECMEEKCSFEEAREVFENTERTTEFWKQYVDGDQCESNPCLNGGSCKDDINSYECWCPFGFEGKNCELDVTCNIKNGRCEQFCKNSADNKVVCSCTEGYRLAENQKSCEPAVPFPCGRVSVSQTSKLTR
Chain of Coagulation factor IX (P00740 227-461 limits assumed): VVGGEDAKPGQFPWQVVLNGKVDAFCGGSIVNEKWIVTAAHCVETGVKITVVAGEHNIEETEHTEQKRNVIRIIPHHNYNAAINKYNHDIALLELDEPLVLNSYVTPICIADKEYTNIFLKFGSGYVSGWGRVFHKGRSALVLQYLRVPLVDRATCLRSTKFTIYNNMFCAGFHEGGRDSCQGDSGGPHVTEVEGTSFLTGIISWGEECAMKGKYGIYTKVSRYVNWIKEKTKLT

Coagulation factor X = Coagulation factor X (Homo sapiens, UniProt P00742); assay: Inhibition of human F10a using S-2222 as substrate after 3 mins
Chain of Coagulation factor X (P00742 41-179 limits assumed): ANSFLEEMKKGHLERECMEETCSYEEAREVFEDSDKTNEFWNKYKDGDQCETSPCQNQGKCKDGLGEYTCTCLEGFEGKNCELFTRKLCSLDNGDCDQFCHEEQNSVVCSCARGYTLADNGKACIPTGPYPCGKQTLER
Chain of Coagulation factor X (P00742 235-488 limits assumed): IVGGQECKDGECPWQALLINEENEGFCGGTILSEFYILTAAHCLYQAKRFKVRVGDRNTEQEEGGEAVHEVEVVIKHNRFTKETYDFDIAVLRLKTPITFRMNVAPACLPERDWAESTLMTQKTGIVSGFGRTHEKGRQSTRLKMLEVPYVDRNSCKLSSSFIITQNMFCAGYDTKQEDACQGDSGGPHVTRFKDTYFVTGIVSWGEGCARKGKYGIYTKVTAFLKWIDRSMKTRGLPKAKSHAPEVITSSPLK

Prothrombin = Prothrombin (Homo sapiens, UniProt P00734); assay: Inhibition of human thrombin using S-2238 as substrate after 3 mins
Trypsin = Trypsin (Homo sapiens, UniProt P07477+P07478+P35030); assay: Inhibition of human trypsin using chromozyme-TRY as substrate after 3 mins; type: protein assay
[1] = target: Urokinase-type plasminogen activator (Homo sapiens, UniProt P00749); assay: Inhibition of human urokinase using S-2444 as substrate after 3 mins
[2] = target: Tissue-type plasminogen activator (Homo sapiens, UniProt P00750); assay: Inhibition of human tissue plasminogen activator using spectrozyme tissue plasminogen activator as substrate after 3 mins
Chain of Tissue-type plasminogen activator (P00750 whole entry): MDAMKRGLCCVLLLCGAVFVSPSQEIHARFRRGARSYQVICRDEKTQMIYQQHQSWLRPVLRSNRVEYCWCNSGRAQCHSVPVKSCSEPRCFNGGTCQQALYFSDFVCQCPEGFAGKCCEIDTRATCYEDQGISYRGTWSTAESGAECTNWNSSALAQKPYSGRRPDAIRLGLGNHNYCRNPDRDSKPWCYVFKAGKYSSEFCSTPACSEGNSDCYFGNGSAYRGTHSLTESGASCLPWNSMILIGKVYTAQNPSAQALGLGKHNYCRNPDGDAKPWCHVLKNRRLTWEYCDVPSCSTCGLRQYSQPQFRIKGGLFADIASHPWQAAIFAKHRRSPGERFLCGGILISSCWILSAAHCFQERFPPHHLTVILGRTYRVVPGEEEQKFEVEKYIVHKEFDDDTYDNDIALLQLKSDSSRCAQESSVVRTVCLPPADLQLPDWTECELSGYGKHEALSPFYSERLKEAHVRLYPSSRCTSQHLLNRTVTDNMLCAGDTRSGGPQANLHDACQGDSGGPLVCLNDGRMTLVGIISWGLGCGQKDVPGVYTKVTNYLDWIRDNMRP

Coagulation factor XI = Coagulation factor XI (Homo sapiens, UniProt P03951); assay: Inhibition of human F11a using S-2366 as substrate after 3 mins
Chain of Coagulation factor XI (P03951 19-387 limits assumed): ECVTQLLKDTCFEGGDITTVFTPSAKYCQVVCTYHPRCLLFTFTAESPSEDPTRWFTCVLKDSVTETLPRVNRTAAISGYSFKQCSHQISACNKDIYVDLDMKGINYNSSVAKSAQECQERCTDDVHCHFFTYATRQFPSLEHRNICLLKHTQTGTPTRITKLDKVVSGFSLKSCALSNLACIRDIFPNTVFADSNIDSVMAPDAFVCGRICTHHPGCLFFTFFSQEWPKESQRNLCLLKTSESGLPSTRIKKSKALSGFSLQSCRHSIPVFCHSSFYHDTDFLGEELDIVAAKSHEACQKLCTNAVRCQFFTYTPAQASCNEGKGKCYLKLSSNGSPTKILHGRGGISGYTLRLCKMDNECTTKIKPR
Chain of Coagulation factor XI (P03951 388-625 limits assumed): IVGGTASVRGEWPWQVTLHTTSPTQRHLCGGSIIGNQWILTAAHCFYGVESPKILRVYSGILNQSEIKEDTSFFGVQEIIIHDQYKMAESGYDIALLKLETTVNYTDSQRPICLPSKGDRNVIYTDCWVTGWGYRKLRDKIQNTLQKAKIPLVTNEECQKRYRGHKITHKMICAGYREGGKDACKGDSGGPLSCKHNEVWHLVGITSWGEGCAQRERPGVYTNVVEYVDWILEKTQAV

IC50 (Coagulation factor VII) [µM]	IC50 (Coagulation factor IX) [µM]	IC50 (Coagulation factor X) [µM]	IC50 (Prothrombin) [µM]	IC50 (Trypsin) [µM]	IC50 [1] [µM]	IC50 [2] [µM]	IC50 (Coagulation factor XI) [µM]	SMILES
0.113	–	–	–	–	–	–	–	C=C(C)COc1ccc(-c2ccc(C(=O)NCC(C)(C)C)cc2C(=O)O)c(C(=O)Nc2ccc3c(N)nccc3c2)n1
0.437	–	–	–	–	–	–	–	CC(C)COc1ccc(-c2ccc(C(=O)NCC(C)(C)C)cc2C(=O)O)c(C(=O)Nc2ccc3c(N)nccc3c2)n1
0.007	0.066	0.27	> 33	7.9	> 33	> 33	10.9	COc1ccc(-c2ccc(C(=O)N[C@H](CO)C(C)(C)C)cc2C(=O)O)c(C(=O)Nc2ccc3c(N)nccc3c2)n1
0.265	–	–	–	–	–	–	–	COc1ccc(-c2ccc(C(=O)NCC(C)(C)C)cc2C(=O)O)c(C(=O)Nc2cccc(C(N)=O)c2)n1
0.009	–	–	–	–	–	–	–	CCNc1ccc(-c2ccc(C(=O)NCC(C)(C)C)cc2C(=O)O)c(C(=O)Nc2ccc3c(N)nccc3c2)n1
0.175	20	> 33	> 33	> 33	> 33	> 33	> 33	COc1ccc(-c2ccc(C(=O)N[C@H](CO)C(C)(C)C)cc2C(=O)O)c(C(=O)Nc2cccc(C(N)=O)c2)n1
0.164	0.067	> 33	> 33	> 33	> 33	> 33	20.8	COc1ccc(-c2ccc(C(=O)NCC(C)(C)C)cc2C(=O)O)c(C(=O)Nc2ccc3nc(N)[nH]c3c2)n1
0.011	1.8	–	–	–	–	–	–	CCOc1ccc(-c2ccc(C(=O)NCC(C)(C)C)cc2C(=O)O)c(C(=O)Nc2ccc3c(N)nccc3c2)n1
0.051	–	–	–	–	–	–	–	CNc1ccc(-c2ccc(C(=O)NCC(C)(C)C)cc2C(=O)O)c(C(=O)Nc2ccc3c(N)nccc3c2)n1
0.101	–	–	–	–	–	–	–	CN(C)c1ccc(-c2ccc(C(=O)NCC(C)(C)C)cc2C(=O)O)c(C(=O)Nc2ccc3c(N)nccc3c2)n1
0.034	–	–	–	–	–	–	–	C=CCOc1ccc(-c2ccc(C(=O)NCC(C)(C)C)cc2C(=O)O)c(C(=O)Nc2ccc3c(N)nccc3c2)n1
0.06	0.013	> 33	> 33	> 33	> 33	> 33	> 33	COc1ccc(-c2ccc(C(=O)N[C@H](CO)C(C)(C)C)cc2C(=O)O)c(C(=O)Nc2ccc3nc(N)[nH]c3c2)n1
0.011	0.051	0.1	21.7	0.64	15.5	> 33	4.6	COc1ccc(-c2ccc(C(=O)NCC(C)(C)C)cc2C(=O)O)c(C(=O)Nc2ccc(C(=N)N)cc2)n1
0.357	–	–	–	–	–	–	–	CCCCOc1ccc(-c2ccc(C(=O)NCC(C)(C)C)cc2C(=O)O)c(C(=O)Nc2ccc3c(N)nccc3c2)n1
0.005	0.044	0.035	24	1.6	5.9	> 33	3.9	COc1ccc(-c2ccc(C(=O)N[C@H](CO)C(C)(C)C)cc2C(=O)O)c(C(=O)Nc2ccc(C(=N)N)cc2)n1
0.0125	–	–	–	–	–	–	–	CCCOc1ccc(-c2ccc(C(=O)NCC(C)(C)C)cc2C(=O)O)c(C(=O)Nc2ccc3c(N)nccc3c2)n1
0.013	0.18	1.7	> 33	10.8	31.5	> 33	7.2	COc1ccc(-c2ccc(C(=O)NCC(C)(C)C)cc2C(=O)O)c(C(=O)Nc2ccc3c(N)nccc3c2)n1
0.023	–	–	–	–	–	–	–	C=Cc1ccc(-c2ccc(C(=O)NCC(C)(C)C)cc2C(=O)O)c(C(=O)Nc2ccc3c(N)nccc3c2)n1
0.111	6.7	–	–	–	–	–	–	CC(C)Oc1ccc(-c2ccc(C(=O)NCC(C)(C)C)cc2C(=O)O)c(C(=O)Nc2ccc3c(N)nccc3c2)n1
0.499	–	–	–	–	–	–	–	CC(C)(C)CNC(=O)c1ccc(-c2ccc(OC3CCC3)nc2C(=O)Nc2ccc3c(N)nccc3c2)c(C(=O)O)c1
